# Data reported in ChEMBL document CHEMBL3585281, “Antibacterial Labdane Diterpenoids from Vitex vestita” (2015).
# Legend:
# Assay type in all cases: functional
# Listeria monocytogenes [1] = test: Antibacterial activity against Listeria monocytogenes N851 after 18 hrs by agar dilution method
# Outline: (§1)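 Agar-dilution MIC against Gram-positive strains. Compounds in DMSO, geometric dilutions giving final 100−0.75 mg/L in Mueller Hinton agar. Strains grown 18 h at 37 °C in trypticase soy broth, diluted in sterile water, spotted by Steers inoculator (about 1000 UFC/spot). Plates incubated 18 h at 37 °C; DMSO blank; ofloxacin positive control. MIC = lowest concentration with no visible growth.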
# Streptococcus agalactiae = test: Antibacterial activity against Streptococcus agalactiae CIP 103227 after 18 hrs by agar dilution method; outline: as §1
# Enterococcus faecium [2] = test: Antibacterial activity against Enterococcus faecium N507 after 18 hrs by agar dilution method; outline: as §1
# Staphylococcus aureus [3] = test: Antibacterial activity against Staphylococcus aureus CIP 53156 after 18 hrs by agar dilution method; outline: as §1
# [4] = tested on: Enterococcus casseliflavus; test: Antibacterial activity against Enterococcus casseliflavus CIP 103018 after 18 hrs by agar dilution method; outline: as §1
# Enterococcus hirae = test: Antibacterial activity against Enterococcus hirae CIP 5855 after 18 hrs by agar dilution method; outline: as §1
# Staphylococcus aureus [5] = test: Antibacterial activity against Staphylococcus aureus ATCC 25923 after 18 hrs by agar dilution method; outline: as §1
# Enterococcus faecium [6] = test: Antibacterial activity against Enterococcus faecium N490 after 18 hrs by agar dilution method; outline: as §1
# Bacillus cereus [7] = test: Antibacterial activity against Bacillus cereus N258 after 18 hrs by agar dilution method; outline: as §1
# Bacillus cereus [8] = test: Antibacterial activity against Bacillus cereus CIP 6624 after 18 hrs by agar dilution method; outline: as §1
# Enterococcus faecalis [9] = test: Antibacterial activity against Enterococcus faecalis N518 after 18 hrs by agar dilution method; outline: as §1
# Enterococcus durans = test: Antibacterial activity against Enterococcus durans CIP 104999 after 18 hrs by agar dilution method; outline: as §1
# [10] = tested on: Staphylococcus lugdunensis; test: Antibacterial activity against Staphylococcus lugdunensis ATCC 43809 after 18 hrs by agar dilution method; outline: as §1
# [11] = tested on: Staphylococcus haemolyticus; test: Antibacterial activity against Staphylococcus haemolyticus CIP 8156 after 18 hrs by agar dilution method; outline: as §1
# Staphylococcus aureus [12] = test: Antibacterial activity against Staphylococcus aureus CRBIP 2121 after 18 hrs by agar dilution method; outline: as §1
# [13] = tested on: Staphylococcus epidermidis; test: Antibacterial activity against Staphylococcus epidermidis CIP 53124 after 18 hrs by agar dilution method; outline: as §1
# Enterococcus faecalis [14] = test: Antibacterial activity against Enterococcus faecalis N491 after 18 hrs by agar dilution method; outline: as §1
# Bacillus cereus [15] = test: Antibacterial activity against Bacillus cereus N349 after 18 hrs by agar dilution method; outline: as §1
# Enterococcus faecium [16] = test: Antibacterial activity against Enterococcus faecium N733 after 18 hrs by agar dilution method; outline: as §1
# Staphylococcus aureus [17] = test: Antibacterial activity against Staphylococcus aureus CIP 483 after 18 hrs by agar dilution method; outline: as §1
# Bacillus cereus [18] = test: Antibacterial activity against Bacillus cereus N190 after 18 hrs by agar dilution method; outline: as §1
# Mammaliicoccus sciuri = test: Antibacterial activity against Staphylococcus sciuri N993 after 18 hrs by agar dilution method; outline: as §1
# [19] = tested on: Staphylococcus saprophyticus; test: Antibacterial activity against Staphylococcus saprophyticus CIP 76125 after 18 hrs by agar dilution method; outline: as §1
# Bacillus spizizenii = test: Antibacterial activity against Bacillus subtilis ATCC 6633 after 18 hrs by agar dilution method; outline: as §1
# Listeria innocua = test: Antibacterial activity against Listeria innocua E044 after 18 hrs by agar dilution method; outline: as §1
# Staphylococcus aureus [20] = test: Antibacterial activity against Staphylococcus aureus ATCC 9144 oxford after 18 hrs by agar dilution method; outline: as §1
# Enterococcus faecium [21] = test: Antibacterial activity against Enterococcus faecium N823 after 18 hrs by agar dilution method; outline: as §1
# Listeria monocytogenes [22] = test: Antibacterial activity against Listeria monocytogenes CIP 103575 after 18 hrs by agar dilution method; outline: as §1
# Listeria monocytogenes [23] = test: Antibacterial activity against Listeria monocytogenes N836 after 18 hrs by agar dilution method; outline: as §1
# Staphylococcus aureus [24] = test: Antibacterial activity against Staphylococcus aureus CIP 53154 after 18 hrs by agar dilution method; outline: as §1
# Enterococcus faecalis [25] = test: Antibacterial activity against Enterococcus faecalis N520 after 18 hrs by agar dilution method; outline: as §1
# Enterococcus avium = test: Antibacterial activity against Enterococcus avium CIP 104053 after 18 hrs by agar dilution method; outline: as §1
# [26] = tested on: Staphylococcus saprophyticus; test: Antibacterial activity against Staphylococcus saprophyticus E260 after 18 hrs by agar dilution method; outline: as §1
# Enterococcus gallinarum [27] = test: Antibacterial activity against Enterococcus gallinarum N492 after 18 hrs by agar dilution method; outline: as §1
# Corynebacterium striatum = test: Antibacterial activity against Corynebacterium striatum N840 after 18 hrs by agar dilution method; outline: as §1
# Listeria monocytogenes [28] = test: Antibacterial activity against Listeria monocytogenes N783 after 18 hrs by agar dilution method; outline: as §1
# [29] = tested on: Staphylococcus intermedius; test: Antibacterial activity against Staphylococcus intermedius N987 after 18 hrs by agar dilution method; outline: as §1
# Enterococcus gallinarum [30] = test: Antibacterial activity against Enterococcus gallinarum CIP 105985 after 18 hrs by agar dilution method; outline: as §1
# Enterococcus faecalis [31] = test: Antibacterial activity against Enterococcus faecalis CIP 103214 after 18 hrs by agar dilution method; outline: as §1
# Enterococcus gallinarum [32] = test: Antibacterial activity against Enterococcus gallinarum N489 after 18 hrs by agar dilution method; outline: as §1
# [33] = tested on: Enterococcus casseliflavus; test: Antibacterial activity against Enterococcus casseliflavus N487 after 18 hrs by agar dilution method; outline: as §1
# Staphylococcus aureus [34] = test: Antibacterial activity against Staphylococcus aureus CIP 7625 after 18 hrs by agar dilution method; outline: as §1
# Enterococcus faecium [35] = test: Antibacterial activity against Enterococcus faecium CIP 107387 after 18 hrs by agar dilution method; outline: as §1
# Staphylococcus aureus [36] = test: Antibacterial activity against Staphylococcus aureus CIP 5710 after 18 hrs by agar dilution method; outline: as §1
# Enterococcus faecium [37] = test: Antibacterial activity against Enterococcus faecium CIP 103014 after 18 hrs by agar dilution method; outline: as §1
# Enterococcus faecalis [38] = test: Antibacterial activity against Enterococcus faecalis CIP 104676 after 18 hrs by agar dilution method; outline: as §1
compound,measurement,setting,value
GENTAMICIN,MIC,Listeria monocytogenes [1],1 µM
same,MIC,Streptococcus agalactiae; ATCC 13813,2 µM
same,MIC,Enterococcus faecium [2],> 278 µM
same,MIC,Staphylococcus aureus [3],1 µM
same,MIC,[4],9 µM
same,MIC,Enterococcus hirae,35 µM
same,MIC,Staphylococcus aureus [5],1 µM
same,MIC,Enterococcus faecium [6],> 278 µM
same,MIC,Bacillus cereus [7],2 µM
same,MIC,Bacillus cereus [8],1 µM
same,MIC,Enterococcus faecalis [9],70 µM
same,MIC,Enterococcus durans,17 µM
same,MIC,[10],0.5 µM
same,MIC,[11],< 0.14 µM
same,MIC,Staphylococcus aureus [12],> 278 µM
same,MIC,[13],0.5 µM
same,MIC,Enterococcus faecalis [14],> 278 µM
same,MIC,Bacillus cereus [15],2 µM
same,MIC,Enterococcus faecium [16],> 278 µM
same,MIC,Staphylococcus aureus [17],1 µM
same,MIC,Bacillus cereus [18],1 µM
same,MIC,Mammaliicoccus sciuri,< 0.14 µM
same,MIC,[19],0.3 µM
same,MIC,Bacillus spizizenii,0.3 µM
same,MIC,Listeria innocua,1 µM
same,MIC,Staphylococcus aureus [20],0.5 µM
same,MIC,Enterococcus faecium [21],> 278 µM
same,MIC,Listeria monocytogenes [22],1 µM
same,MIC,Listeria monocytogenes [23],1 µM
same,MIC,Staphylococcus aureus [24],4 µM
same,MIC,Enterococcus faecalis [25],> 278 µM
same,MIC,Enterococcus avium,2 µM
same,MIC,[26],< 0.14 µM
same,MIC,Enterococcus gallinarum [27],17 µM
same,MIC,Corynebacterium striatum,> 278 µM
same,MIC,Listeria monocytogenes [28],1 µM
same,MIC,[29],139 µM
same,MIC,Enterococcus gallinarum [30],17 µM
same,MIC,Enterococcus faecalis [31],35 µM
same,MIC,Enterococcus gallinarum [32],4 µM
same,MIC,[33],9 µM
same,MIC,Staphylococcus aureus [34],1 µM
same,MIC,Enterococcus faecium [35],> 278 µM
same,MIC,Staphylococcus aureus [36],1 µM
same,MIC,Enterococcus faecium [37],17 µM
same,MIC,Enterococcus faecalis [38],> 278 µM
CN[C@H](CC(C)C)C(=O)N[C@H]1C(=O)N[C@@H](CC(N)=O)C(=O)N[C@H]2C(=O)N[C@H]3C(=O)N[C@H](C(=O)N[C@H](C(=O)O)c4cc(O)cc(O)c4-c4cc3ccc4O)[C@H](O)c3ccc(c(Cl)c3)Oc3cc2cc(c3O[C@@H]2O[C@H](CO)[C@@H](O)[C@H](O)[C@H]2O[C@H]2C[C@](C)(N)[C@H](O)[C@H](C)O2)Oc2ccc(cc2Cl)[C@H]1O [VANCOMYCIN],MIC,"Listeria monocytogenes [1]; N851, 18 h",0.3 µM
same,MIC,"Streptococcus agalactiae; ATCC 13813, 18 h",0.3 µM
same,MIC,"Enterococcus faecium [2]; N507, 18 h",0.6 µM
same,MIC,"Staphylococcus aureus [3]; CIP 53156, 18 h",0.3 µM
same,MIC,"[4]; CIP 103018, 18 h",2.7 µM
same,MIC,"Enterococcus hirae; CIP 5855, 18 h",0.3 µM
same,MIC,"Staphylococcus aureus [5]; ATCC 25923, 18 h",0.6 µM
same,MIC,"Enterococcus faecium [6]; N490, 18 h",22 µM
same,MIC,"Bacillus cereus [7]; N258, 18 h",0.3 µM
same,MIC,"Bacillus cereus [8]; CIP 6624, 18 h",0.3 µM
same,MIC,"Enterococcus faecalis [9]; N518, 18 h",0.6 µM
same,MIC,"Enterococcus durans; CIP 104999, 18 h",0.3 µM
same,MIC,"[10]; ATCC 43809, 18 h",0.6 µM
same,MIC,"[11]; CIP 8156, 18 h",0.6 µM
same,MIC,"Staphylococcus aureus [12]; CRBIP 2121, 18 h",2.7 µM
same,MIC,"[13]; CIP 53124, 18 h",0.6 µM
same,MIC,"Enterococcus faecalis [14]; N491, 18 h",> 86 µM
same,MIC,"Bacillus cereus [15]; N349, 18 h",0.6 µM
same,MIC,"Enterococcus faecium [16]; N733, 18 h",> 86 µM
same,MIC,"Staphylococcus aureus [17]; CIP 483, 18 h",0.6 µM
same,MIC,"Bacillus cereus [18]; N190, 18 h",0.3 µM
same,MIC,"Mammaliicoccus sciuri; N993, 18 h",0.6 µM
same,MIC,"[19]; CIP 76125, 18 h",0.6 µM
same,MIC,"Bacillus spizizenii; ATCC 6633, 18 h",0.1 µM
same,MIC,"Listeria innocua; E044, 18 h",0.3 µM
same,MIC,Staphylococcus aureus [20],0.2 µM
same,MIC,"Enterococcus faecium [21]; N823, 18 h",> 86 µM
same,MIC,"Listeria monocytogenes [22]; CIP 103575, 18 h",0.3 µM
same,MIC,"Listeria monocytogenes [23]; N836, 18 h",0.3 µM
same,MIC,"Staphylococcus aureus [24]; CIP 53154, 18 h",0.6 µM
same,MIC,"Enterococcus faecalis [25]; N520, 18 h",0.6 µM
same,MIC,"Enterococcus avium; CIP 104053, 18 h",0.3 µM
same,MIC,"[26]; E260, 18 h",0.6 µM
same,MIC,"Enterococcus gallinarum [27]; N492, 18 h",5 µM
same,MIC,"Corynebacterium striatum; N840, 18 h",0.3 µM
same,MIC,"Listeria monocytogenes [28]; N783, 18 h",0.3 µM
same,MIC,"[29]; N987, 18 h",0.6 µM
same,MIC,"Enterococcus gallinarum [30]; CIP 105985, 18 h",5 µM
same,MIC,"Enterococcus faecalis [31]; CIP 103214, 18 h",1.3 µM
same,MIC,"Enterococcus gallinarum [32]; N489, 18 h",5 µM
same,MIC,"[33]; N487, 18 h",2.7 µM
same,MIC,"Staphylococcus aureus [34]; CIP 7625, 18 h",2.7 µM
same,MIC,"Enterococcus faecium [35]; CIP 107387, 18 h",> 86 µM
same,MIC,"Staphylococcus aureus [36]; CIP 5710, 18 h",0.6 µM
same,MIC,"Enterococcus faecium [37]; CIP 103014, 18 h",0.3 µM
same,MIC,"Enterococcus faecalis [38]; CIP 104676, 18 h",5 µM
